Test results from ChEMBL document CHEMBL4011636, “Utilization of an Active Site Mutant Receptor for the Identification of Potent and Selective Atypical 5-HT2C Receptor Agonists” (J Med Chem, 2017).

What was measured:
[1] = target: T1, 5-hydroxytryptamine receptor 2B (Homo sapiens, UniProt P41595); experiment: Agonist activity at recombinant human 5-HT2B receptor expressed in HEK293E cells assessed as induction of intracellular Ca2+ levels after 90 secs by Fluo-4-dye based FLIPR assay; assay type: cell-based, HEK293
In short: (§1)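 HEK293E cells stably expressing human receptor (VNV isoform for 5-HT2C; ~400−795 fmol/mg protein), grown in DMEM with 10% dialyzed FBS and G418. Cells plated at 20 000/well in serum-free DMEM overnight at 37 °C, then loaded 1 h at room temperature with 5 μM Fluo-4 in HBSS/25 mM HEPES. Eleven compound concentrations added on FLIPR, Ca2+ signal read for 90 s. EC50 from a four-parameter logistic fit, at least triplicate.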

[2] = target: 5-hydroxytryptamine receptor 2A (Homo sapiens, UniProt P28223); experiment: Agonist activity at recombinant human 5-HT2A receptor expressed in HEK293E cells assessed as induction of intracellular Ca2+ levels after 90 secs by Fluo-4-dye based FLIPR assay; assay type: cell-based, HEK293; in short: as §1
[3] = target: T2, 5-hydroxytryptamine receptor 2C (Homo sapiens) (UniProt P28335); experiment: Intrinsic activity at recombinant human 5-HT2C receptor expressed in HEK293E cells assessed as induction of intracellular Ca2+ levels after 90 secs by Fluo-4-dye based FLIPR assay relative to serotonin; assay type: functional, cell-based; settings: HEK293
T2 sequence (whole entry): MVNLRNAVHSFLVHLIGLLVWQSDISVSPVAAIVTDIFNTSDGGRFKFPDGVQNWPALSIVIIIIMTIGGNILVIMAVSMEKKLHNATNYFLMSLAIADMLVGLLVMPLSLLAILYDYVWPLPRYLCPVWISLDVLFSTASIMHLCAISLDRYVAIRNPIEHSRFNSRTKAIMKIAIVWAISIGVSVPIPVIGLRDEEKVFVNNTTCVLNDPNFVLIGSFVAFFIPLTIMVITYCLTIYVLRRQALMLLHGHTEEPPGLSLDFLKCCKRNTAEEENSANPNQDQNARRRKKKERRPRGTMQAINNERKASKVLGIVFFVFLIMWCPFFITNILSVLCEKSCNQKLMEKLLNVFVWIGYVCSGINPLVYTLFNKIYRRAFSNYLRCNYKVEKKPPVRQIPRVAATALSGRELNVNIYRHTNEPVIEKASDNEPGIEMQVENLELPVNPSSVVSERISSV
In short: (§2)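 FLIPR Fluo-4 Ca2+ assay in HEK293E cells stably expressing the human receptor (VNV isoform for 5-HT2C), eleven-point concentration series, 90 s read. Response normalized to 3 μM serotonin on the same plate (defined as IA = 1). Intrinsic activity taken from a four-parameter logistic fit.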

[4] = target: T3, 5-hydroxytryptamine receptor 2C (Homo sapiens, UniProt P28335); experiment: Agonist activity at recombinant human 5-HT2C receptor expressed in HEK293E cells assessed as induction of intracellular Ca2+ levels after 90 secs by Fluo-4-dye based FLIPR assay; assay type: functional, cell-based, HEK293; in short: as §1
T3 sequence (P28335 whole entry): T2 sequence (whole entry)

[5] = Metabolic stability in human liver microsomes assessed as parent compound remaining at […] after 10 mins; assay type: ADME, microsome; settings: read-out: Stability
[6] = Metabolic stability in rat liver microsomes assessed as parent compound remaining at […] after 10 mins; assay type: ADME, microsome; settings: read-out: Stability
[7] = Drug uptake in Sprague-Dawley rat brain at 30 mg/kg, po measured at 1 hr post dose by LC/MS-MS analysis; assay type: ADME, organism-based; settings: read-out: Drug uptake
In short: (§3)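 Male rats given 30 mg/kg orally in 0.15% docusate sodium/2% PVP-K/97.85% water. Plasma and brain were sampled at a single time point after dosing. Brain was diluted 1:2 (vol/weight) with water before homogenization (dilution factor 3). Concentrations were measured by LC/MS−MS after acetonitrile protein precipitation. Values are the average of three animals; B/P is the brain to plasma ratio.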

[8] = Permeability of compound at pH 5.5 by PAMPA; assay type: physicochemical; settings: read-out: permeability
[9] = Permeability of compound at pH 7.4 by PAMPA; assay type: physicochemical; settings: read-out: permeability
[10] = Permeability across basolateral to apical side in human Caco2 cells; assay type: ADME, cell-based; settings: Caco-2, read-out: permeability
[11] = Permeability across apical to basolateral side in human Caco2 cells; assay type: ADME, cell-based; settings: Caco-2, read-out: permeability
[12] = Efflux ratio of permeability across basolateral to apical side in human Caco2 cells; assay type: ADME, cell-based; settings: Caco-2
[13] = Protein binding in human plasma; assay type: ADME, cell-free; settings: read-out: PPB (converted)
[14] = Protein binding in rat plasma; assay type: ADME, cell-free; settings: read-out: PPB (converted)
[15] = Half life in human microsomes; assay type: ADME, Microsome
[16] = Half life in rat microsomes; assay type: ADME, Microsome
[17] = Plasma concentration in Sprague-Dawley rat at 30 mg/kg, po measured at 1 hr post dose by LC/MS-MS analysis; assay type: ADME, organism-based; in short: as §3
[18] = Ratio of drug uptake in Sprague-Dawley rat brain to plasma at 30 mg/kg, po measured at 1 hr post dose by LC/MS-MS analysis; assay type: ADME, organism-based; settings: read-out: BPR; in short: as §3
Rattus norvegicus [19] = experiment: Antiobesity activity in ad libitum feeding Sprague-Dawley rat model assessed as reduction in food intake at 10 mg/kg, po administered at 60 mins prior to the onset of the dark cycle followed by incubation for first 8 hrs in light cycle and 12 hrs in dark cycle; assay type: functional; design: scale not given: the % may be the effect or the level left
In short: (§4)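 Male Sprague Dawley rats (~225 g; n = 6), trained in operant chambers, dosed orally with compound or vehicle (14% PPG, 1% Tween, 85% water) 60 min before dark onset. Food intake was monitored in individual boxes for 20 h (12 h dark plus first 8 h light). Percent reduction was computed from drug-treated versus vehicle-treated total intake.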

[20] = Agonist activity at recombinant human 5-HT2C receptor D134A mutant expressed in HEK293E cells assessed as induction of intracellular Ca2+ levels after 90 secs by Fluo-4-dye based FLIPR assay; assay type: cell-based; settings: HEK293
[21] = Drug uptake in Sprague-Dawley rat brain at 30 mg/kg, po measured at 2 hrs post dose by LC/MS-MS analysis; assay type: ADME, organism-based; settings: read-out: Drug uptake; in short: as §3
[22] = Plasma concentration in Sprague-Dawley rat at 30 mg/kg, po measured at 2 hrs post dose by LC/MS-MS analysis; assay type: ADME, organism-based; in short: as §3
[23] = Ratio of drug uptake in Sprague-Dawley rat brain to plasma at 30 mg/kg, po measured at 2 hrs post dose by LC/MS-MS analysis; assay type: ADME, organism-based; settings: read-out: BPR; in short: as §3
Rattus norvegicus [24] = experiment: Antiobesity activity in ad libitum feeding Sprague-Dawley rat model assessed as reduction in food pellet consumption at 10 mg/kg, po administered at 60 mins prior to the onset of the dark cycle followed by incubation for first 8 hrs in light cycle and 12 hrs in dark cycle; assay type: functional; design: scale not given: the % may be the effect or the level left; in short: as §4
[25] = target: T1, 5-hydroxytryptamine receptor 2B; experiment: Intrinsic activity at recombinant human 5-HT2B receptor expressed in HEK293E cells assessed as induction of intracellular Ca2+ levels after 90 secs by Fluo-4-dye based FLIPR assay relative to serotonin; assay type: functional, cell-based; settings: HEK293; in short: as §2

T1 sequence (P41595 whole entry, canonical isoform): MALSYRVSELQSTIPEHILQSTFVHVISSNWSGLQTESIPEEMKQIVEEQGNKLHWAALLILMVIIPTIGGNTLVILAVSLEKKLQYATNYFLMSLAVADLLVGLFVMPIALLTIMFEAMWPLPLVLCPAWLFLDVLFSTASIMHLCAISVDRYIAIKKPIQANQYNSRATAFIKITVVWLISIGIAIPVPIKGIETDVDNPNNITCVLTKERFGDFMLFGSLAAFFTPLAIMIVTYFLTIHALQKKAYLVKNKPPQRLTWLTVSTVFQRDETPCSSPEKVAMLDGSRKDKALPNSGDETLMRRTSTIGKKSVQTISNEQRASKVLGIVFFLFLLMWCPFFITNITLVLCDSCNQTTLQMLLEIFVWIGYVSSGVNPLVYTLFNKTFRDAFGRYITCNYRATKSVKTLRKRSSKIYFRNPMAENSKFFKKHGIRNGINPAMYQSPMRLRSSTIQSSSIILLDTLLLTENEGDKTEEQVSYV
Chain of 5-hydroxytryptamine receptor 2A (P28223 whole entry): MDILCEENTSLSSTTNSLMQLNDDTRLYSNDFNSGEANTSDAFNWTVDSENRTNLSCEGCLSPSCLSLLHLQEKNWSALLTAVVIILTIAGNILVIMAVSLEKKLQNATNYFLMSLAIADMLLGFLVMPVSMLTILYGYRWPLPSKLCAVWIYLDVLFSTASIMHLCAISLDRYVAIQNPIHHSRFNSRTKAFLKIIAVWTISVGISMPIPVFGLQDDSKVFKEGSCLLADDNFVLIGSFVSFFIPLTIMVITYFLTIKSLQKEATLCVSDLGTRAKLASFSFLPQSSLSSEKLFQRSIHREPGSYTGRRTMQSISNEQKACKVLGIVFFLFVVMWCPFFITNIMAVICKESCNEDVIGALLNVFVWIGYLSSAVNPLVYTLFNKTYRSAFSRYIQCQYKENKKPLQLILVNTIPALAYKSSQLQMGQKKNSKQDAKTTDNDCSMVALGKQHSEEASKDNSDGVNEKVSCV

| SMILES | EC50 [1] [nM] | EC50 [2] [nM] | Intrinsic activity [3] | EC50 [4] [nM] | remaining at 10 min [5] [%] | remaining at 10 min [6] [%] | also measured |
| --- | --- | --- | --- | --- | --- | --- | --- |
| Cc1nc(-c2cccc3ccccc23)sc1C(=O)N1CCOCC1 | > 10000 | > 10000 | 0.8 | 95 to 115 | 50 | 6 | – |
| Cc1cc(-c2cccc3ccccc23)sc1C(=O)N1CCC(CO)CC1 | > 10000 | > 5000 | 1 | 20 | 87 | 20 | – |
| Cc1nc(-c2cccc3ccccc23)sc1C(=O)N1CCc2[nH]cnc2C1 | > 10000 | > 10000 | 1 | 68 | 70 | 15 | – |
| Cn1cc(-c2cccc3ccccc23)cc1C(=O)N1CCC(CO)CC1 | > 10000 | > 10000 | 1 | 41 to 45 | 76 | 57 | – |
| Cc1oc(-c2cccc3ccccc23)nc1C(=O)N1CCC(CO)CC1 | > 10000 | > 10000 | 1 | 381 to 575 | 62 | 16 | – |
| Cc1[nH]c(-c2cccc3ccccc23)cc1C(=O)N1CCC(CO)CC1 | > 10000 | > 10000 | 0.9 | 12 | 76 | 44 | concentration at 1 h [7]: 202 nM; Papp [8]: 62.4 ×10⁻⁶ cm/s; Papp [9]: 49.2 ×10⁻⁶ cm/s; Papp B→A [10]: 21.9 ×10⁻⁶ cm/s; Papp A→B [11]: 17.2 ×10⁻⁶ cm/s; efflux ratio [12]: 1.3; fraction unbound [13]: 0.017; fraction unbound [14]: 0.075; half-life [15]: 41 min; half-life [16]: 11 min; concentration at 1 h [17]: 1140 nM; Kp at 1 h [18]: 0.2 |
| Cc1sc(-c2cccc3ccccc23)cc1C(=O)N1CCC(CO)CC1 | > 10000 | > 10000 | 0.8 | 47 to 119 | 66 | 23 | – |
| Cc1cc2c(cc1C(F)(F)F)N(C(=O)Nc1ccc(Oc3cccnc3C)nc1)CC2 [SB-243213] | – | – | – | – | – | – | Activity (Rattus norvegicus [19]): 15% |
| Cc1nn(-c2cccc3ccccc23)cc1C(=O)N1CCC(CO)CC1 | > 10000 | > 10000 | 1 | 16 | 88 | 51 | – |
| Cc1nc(-c2cccc3ccccc23)sc1C(=O)N1CCN(C)CC1 | > 10000 | > 10000 | 0.8 | 43 to 123 | – | – | EC50 [20]: 130 nM |
| Cn1nc(-c2cccc3ccccc23)cc1C(=O)N1CCC(CO)CC1 | > 10000 | 75 | 1 | 6 | 92 | 37 | concentration at 2 h [21]: 721 nM; Papp [8]: 58.8 ×10⁻⁶ cm/s; Papp [9]: 61.3 ×10⁻⁶ cm/s; Papp B→A [10]: 16.8 ×10⁻⁶ cm/s; Papp A→B [11]: 32.3 ×10⁻⁶ cm/s; efflux ratio [12]: 0.5; fraction unbound [13]: 0.023; fraction unbound [14]: 0.076; half-life [15]: 36 min; half-life [16]: 8 min; concentration at 2 h [22]: 2480 nM; Kp at 2 h [23]: 0.3 |
| COCCN(C)C(=O)c1sc(-c2cccc3ccccc23)nc1C | > 10000 | > 10000 | 0.9 | 14 | 28 | 7 | – |
| Cc1c(C(=O)NN2CCCCC2)nn(-c2ccc(Cl)cc2Cl)c1-c1ccc(Cl)cc1 [RIMONABANT] | – | – | – | – | – | – | Activity (Rattus norvegicus [24]): 27% |
| Cc1nc(-c2cccc3ccccc23)sc1C(=O)N(C)CCc1cccnc1 | > 10000 | > 10000 | 0.7 | 38 to 39 | < 1 | 1 | – |
| O=C(c1csc(-c2cccc(Cl)c2Cl)n1)N1CCOCC1 | > 10000 | > 10000 | 0.8 | 119 to 128 | – | – | EC50 [20]: 2 nM |
| Cc1nc(-c2cccc3ccccc23)sc1C(=O)N(C)CCO | > 10000 | > 10000 | 0.9 | 30 to 50 | 67 | 22 | – |
| CCn1nc(-c2cccc3cccnc23)cc1-c1cccnn1 | 3 to 6 | 151 | 1 | 2 | 8 | – | Intrinsic activity [25]: 0.2 |
| Cc1nc(-c2cccc3ccccc23)sc1C(=O)N1CCCCC1 | > 10000 | > 10000 | 1 | 24 | 24 | 1 | – |
| Cc1cn(-c2cccc3ccccc23)cc1C(=O)N1CCC(CO)CC1 | > 10000 | > 10000 | 0.7 | 369 to 433 | 67 | 18 | – |
| Cc1nc(-c2cccc3ccccc23)sc1C(=O)N1CCCC(O)CC1 (configuration not stated) | > 10000 | > 10000 | 0.9 | 17 to 25 | 50 | 8 | – |
